Results: ChEMBL document CHEMBL1149048, “Kneglomeratanol, kneglomeratanones A and B, and related bioactive compounds from Knema glomerata” (J Nat Prod, 1994)
≈ marks a conversion by molar mass, not a printed value.

Columns and labels:
[1] = system: HT-29; experiment: Cytotoxicity against human HT-29 cells after 7 days; assay type: functional; details: HT-29, 168 h, read-out: ED50 (the source's name)
Procedure, shortened: (§1)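 This was a seven-day in vitro cytotoxicity test run under standard protocols on three solid tumor lines: A-549 (human lung carcinoma), MCF-7 (human breast carcinoma) and HT-29 (human colon adenocarcinoma). Adriamycin was the positive control.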

[2] = Toxicity in brine shrimp larvae; assay type: organism-based; details: artemia, in vivo
[3] = system: MCF7; experiment: Cytotoxicity against human MCF7 cells after 7 days; assay type: functional; details: MCF7, 168 h, read-out: ED50 (the source's name); procedure, shortened: as §1
[4] = system: A549; experiment: Cytotoxicity against human A549 cells after 7 days; assay type: functional; details: A549, 168 h, read-out: ED50 (the source's name); procedure, shortened: as §1
[5] = system: Agrobacterium tumefaciens; experiment: Antitumor activity against Agrobacterium tumefaciens-induced crown gall tumors in potato by disk test relative to control; assay type: functional
Procedure, shortened: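 Crown gall tumors on potato discs were scored, and the read-out was % inhibition relative to control. The assay was run in-house.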

SMILES | EC50 [1] | LC50 [2] | EC50 [3] | EC50 [4] | T/C [5]
Oc1cccc(CCCCCCCCCCCCc2ccccc2)c1 | 2.62 µg/mL (≈ 7.74 µM) | 1.37 µg/mL (≈ 4.05 µM) | 2.09 µg/mL (≈ 6.17 µM) | 1.85 µg/mL (≈ 5.46 µM) | 39%
Oc1cccc(CCCCCCCCCCc2ccccc2)c1 | 28.6 µg/mL (≈ 92.1 µM) | 0.45 µg/mL (≈ 1.45 µM) | 7.76 µg/mL (≈ 25 µM) | 35 µg/mL (≈ 113 µM) | 54%
Oc1cc(O)cc(CCCCCCCCCCc2ccccc2)c1 | 3.24 µg/mL (≈ 9.92 µM) | 0.47 µg/mL (≈ 1.44 µM) | 2.69 µg/mL (≈ 8.24 µM) | 3.49 µg/mL (≈ 10.7 µM) | 62%
O=C(O)c1c(O)cccc1CCCCCCCCCCCCc1ccccc1 | 2.98 µg/mL (≈ 7.79 µM) | 1.24 µg/mL (≈ 3.24 µM) | 3.06 µg/mL (≈ 8 µM) | 15 µg/mL (≈ 39.2 µM) | 61%
CC(=O)c1c(O)cc(O)cc1CCCCCCCCCCc1ccccc1 | 4.47 µg/mL (≈ 12.1 µM) | 0.18 µg/mL (≈ 0.488 µM) | 2.87 µg/mL (≈ 7.79 µM) | 3.22 µg/mL (≈ 8.74 µM) | 30%
Oc1cc(O)cc(CCCCCCCCCCCCc2ccccc2)c1 | 2.87 µg/mL (≈ 8.1 µM) | 0.33 µg/mL (≈ 0.931 µM) | 1.84 µg/mL (≈ 5.19 µM) | 3.26 µg/mL (≈ 9.2 µM) | 45%
COc1ccc(-c2coc3cc(O)cc(O)c3c2=O)cc1 [BIOCHANIN] | 28.4 µg/mL (≈ 99.8 µM) | 107 µg/mL (≈ 376 µM) | 5.49 µg/mL (≈ 19.3 µM) | 19.8 µg/mL (≈ 69.5 µM) | 54%
CCCCCCCCCCCCCCCc1cc(O)cc(O)c1 [CARDOL] | 3.25 µg/mL (≈ 10.1 µM) | 7.65 µg/mL (≈ 23.9 µM) | 2.41 µg/mL (≈ 7.52 µM) | 2.37 µg/mL (≈ 7.39 µM) | 41%
COc1cccc2c1C(=O)c1c(O)c3c(c(O)c1C2=O)C[C@@](O)(C(=O)CO)C[C@@H]3O[C@H]1C[C@H](N)[C@H](O)[C@H](C)O1 [DOXORUBICIN] | 0.00669 µg/mL (≈ 0.0123 µM) | – | 0.147 µg/mL (≈ 0.27 µM) | 0.00148 µg/mL (≈ 0.00272 µM) | –
COc1ccc(-c2coc3cc(O)ccc3c2=O)cc1 [FORMONONETIN] | 6.43 µg/mL (≈ 24 µM) | 22.7 µg/mL (≈ 84.6 µM) | 1.96 µg/mL (≈ 7.31 µM) | 2.87 µg/mL (≈ 10.7 µM) | 79%
Oc1cccc(CCCCCCCCC[C@H](O)c2ccccc2)c1 [KNEGLOMERATANOL] | 9.33 µg/mL (≈ 28.6 µM) | 0.21 µg/mL (≈ 0.643 µM) | 2.32 µg/mL (≈ 7.11 µM) | 5.99 µg/mL (≈ 18.3 µM) | 29%
CC(=O)c1c(O)cc(O)cc1CCCCCCCCc1ccccc1 [KNEGLOMERATANONE A] | 18.8 µg/mL (≈ 55.3 µM) | 0.37 µg/mL (≈ 1.09 µM) | 3.44 µg/mL (≈ 10.1 µM) | 3.89 µg/mL (≈ 11.4 µM) | 38%
CCCCCCCCCCCCCc1cc(O)cc(O)c1C(C)=O [KNEGLOMERATANONE B] | 6.56 µg/mL (≈ 19.6 µM) | 1.92 µg/mL (≈ 5.74 µM) | 1.12 µg/mL (≈ 3.35 µM) | 2.3 µg/mL (≈ 6.88 µM) | 38%
